Bioassay records as filed in PubChem BioAssay.
An excerpt weighted towards active compounds, which were near 3.8% of everything screened.
hERG protect: shields human hERG channel from block by proarrhythmic agents; activation (rescue from dofetilide block), less the hit threshold, % at 10 µM; CHO-hERG, FluxOR thallium flux, dofetilide IC70 present; 310,000 compounds, 0.51% hits; Q12809;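 active = activation above the mean of controls blocked by dofetilide plus 5 SD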;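 note: thallium influx through hERG after potassium depolarization seen as dye fluorescence rise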
KCNK3 inh: human KCNK3 channel inhibition, primary screen | O14649 | CHO-KCNK3 thallium flux, FluxOR fluorescence; active compounds read low | B-score at 10 µM | 340,000 compounds, 0.84% hits | AID 602410;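 active = B-score under library mean minus 4 SD, starting fluorescence ratio at most library mean plus 5 SD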;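 note: more negative B-score means stronger inhibition of thallium flux through KCNK3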
KCNQ1 block: inhibitors of human KCNQ1 potassium channel | AID 2642 | CHO-K1 KCNQ1, FluxOR thallium flux fluorescence; active compounds read high | 310,000 compounds, 1.3% hits | P51787 | B-score at 10 µM;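 active = compounds whose thallium flux B-score, printed positive for inhibition, exceeds three library SD while starting fluorescence stays within three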;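 note: channel opened by potassium depolarization with thallium stimulus after 20 min compound exposure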
Target sequence (P51787 whole entry, looked up): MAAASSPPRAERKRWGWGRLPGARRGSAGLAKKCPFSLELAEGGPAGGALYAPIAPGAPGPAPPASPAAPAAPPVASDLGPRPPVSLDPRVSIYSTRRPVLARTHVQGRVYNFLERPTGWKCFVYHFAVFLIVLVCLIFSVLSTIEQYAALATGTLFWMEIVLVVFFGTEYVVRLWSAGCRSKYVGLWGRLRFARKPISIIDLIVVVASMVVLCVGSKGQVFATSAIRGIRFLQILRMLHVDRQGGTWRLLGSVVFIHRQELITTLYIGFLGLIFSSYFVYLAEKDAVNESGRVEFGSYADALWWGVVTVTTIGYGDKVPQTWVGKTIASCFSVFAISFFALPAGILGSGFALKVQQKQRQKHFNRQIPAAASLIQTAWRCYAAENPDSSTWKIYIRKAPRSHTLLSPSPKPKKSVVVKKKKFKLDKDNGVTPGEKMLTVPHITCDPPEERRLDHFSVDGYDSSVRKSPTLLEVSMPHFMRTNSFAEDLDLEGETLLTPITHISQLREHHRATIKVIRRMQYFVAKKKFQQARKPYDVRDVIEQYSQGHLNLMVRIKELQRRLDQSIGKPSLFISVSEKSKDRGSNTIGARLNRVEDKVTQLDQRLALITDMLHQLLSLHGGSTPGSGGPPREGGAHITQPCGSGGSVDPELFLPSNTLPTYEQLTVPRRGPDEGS
KCNK9 inh: blocks the human KCNK9 two-pore domain potassium channel | AID 488922 | HEK293 KCNK9, FluxOR thallium flux fluorescence; active compounds read low | Q9NPC2 | 310,000 compounds, 1.2% hits | B-score at 10 µM;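 active = ratio B-score over 3 SD below the library mean, with starting fluorescence within 5 SD of its mean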;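 note: negative B-score means less thallium flux so channel inhibition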
Kir21 inh: Kir2.1 (mouse) channel inhibition; B-score at 10 µM; 310,000 compounds, 0.85% hits; P35561; HEK293-Kir2.1, FluxOR thallium flux fluorescence; active compounds read low; AID 1672;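 active = fluorescence ratio B-score at or below minus 3 SD of library scores, with starting-brightness B-score within 2 SD, cut at about -4.2 in these data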;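 note: channel flux triggered by added potassium and thallium sulfate stimulus; B-score of peak minus minimum fluorescence over baseline after thallium stimulus; more negative B-score means stronger Kir2.1 block with less thallium influx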
KCNQ1 pot: potentiators or activators of human KCNQ1 potassium channel. CHO-K1 KCNQ1, thallium flux FluxOR fluorescence; active compounds read high. B-score at 10 µM. 310,000 compounds, 0.35% hits;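 active = fluorescence ratio B-score, a plate-corrected score, at least three library SD, with initial intensity B-score within 5 SD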
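Schedule – 37 °C overnight plating, 90-min dark dye load, 20-min compound pretreatment · System – stable KCNQ1 CHO-K1 line · Probe or stimulus – thallium- and potassium-containing depolarizing buffer · Measured by – kinetic FluxOR fluorescence, 10 s baseline plus 110 s post-stimulus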
KCNK3 inh conf: human KCNK3 channel inhibition, confirmation assay; AID 651638; shares compounds with KCNK3 inh; CHO-KCNK3 thallium flux, FluxOR fluorescence; 0% buffer, 100% carvedilol maximal block; 2,400 compounds, 99% hits; ratio percent of control, % at 10 µM;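 active = ratio percent of control, averaged over triplicates, above buffer control mean plus 5 SD, cut at about 64% in these data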;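 note: ratio is the fluorescence rise from min to max over baseline after thallium stimulus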
KCNK3 noninduced: counter-screen for KCNK3 inhibitors: effect in non-induced cells. shares compounds with KCNK3 inh. non-induced KCNK3 parental cells, FluxOR thallium flux; active compounds read low. thallium flux ratio (lower = more inhibition) at 10 µM. 2,400 compounds, 40% hits. AID 651747;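 active = thallium flux ratio, averaged over three wells, more than 5 SD below the buffer control mean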;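 note: host cells are CHO cells without KCNK3 induction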
Large screens that a line does not name were inactive (follow-up assays come after a bar, where shown).

Cc1cccc(OCCCn2c(=O)oc3ccc(C)cc32)c1	KCNK3 inh -9.33 | KCNK3 inh conf 94.3 | KCNK3 noninduced inactive
COc1cccc(NC(=O)COC(=O)c2ccc(C)c(S(=O)(=O)N3CCCCC3)c2)c1	none (no result: hERG protect, KCNQ1 block, KCNK9 inh, Kir21 inh, KCNQ1 pot)
Cc1cccnc1N1C(=O)c2ccc(C(=O)O)cc2C1=O	none
O=S(=O)(c1cccc(COc2c(Cl)cccc2Cl)c1)N1CCOCC1	KCNK3 inh -9.5 | KCNK3 inh conf 120 | KCNK3 noninduced inactive
COc1ccc(Br)cc1C(=O)Nc1ccccc1N1CCCC1	KCNK3 inh -9.8 | KCNK3 inh conf 111 | KCNK3 noninduced 0.15
Cc1cc(C)cc(C(=O)Nc2cccc(NC(=O)c3ccco3)c2)c1	KCNK3 inh -11.4, KCNK9 inh -8.02 | KCNK3 inh conf 101.3 | KCNK3 noninduced inactive
CCN1C(=O)[C@H]2[C@@H](c3ccc(-c4ccc(OC)cc4)c(OC)c3)N[C@@](CC(C)C)(C(=O)OC)[C@H]2C1=O	none (no result: hERG protect, KCNQ1 block, KCNK9 inh, Kir21 inh, KCNQ1 pot)
Cc1cc(C)cc(NC(=S)N2CCN(c3ncc(C(F)(F)F)cc3Cl)CC2)c1	none
O=C(N/N=C/c1ccccc1F)c1cccc(NC(=O)c2ccccc2Cl)c1	KCNK3 inh -8.79 | KCNK3 inh conf 106.7 | KCNK3 noninduced 0.157
COc1ccc(C2Nc3ccccc3C(=O)N2c2ccc(C)cc2)cc1Cn1nnc2ccccc21 (stereo not drawn)	KCNK3 inh -8.8 | KCNK3 inh conf 111 | KCNK3 noninduced 0.16
CS(=O)(=O)c1ccc(Cl)c(NC(=O)CN2CCN(C(=O)c3cccs3)CC2)c1	none (no result: hERG protect, KCNQ1 block, KCNK9 inh, Kir21 inh, KCNQ1 pot)
COc1ccc(-c2[nH]ncc2CN(C)C(C)c2cccs2)c(F)c1 (stereo not drawn)	KCNK3 inh -9.5 | KCNK3 inh conf 101 | KCNK3 noninduced inactive
Oc1ccccc1-c1nnc(COc2ccc(Cl)cc2Cl)o1	none
Cc1nc(-c2ccccc2)sc1C(=O)CSc1ccc(F)cc1	KCNK3 inh -13 | KCNK3 inh conf 96 | KCNK3 noninduced inactive
c1ccc(-c2csc(N3CCCCCC3)n2)cc1	none
Cc1ccc(-c2nc(C(Cl)Cl)c3ccccc3n2)cc1	KCNK3 inh -9.19 | KCNK3 inh conf 114.0 | KCNK3 noninduced inactive
COc1ccccc1NC(=O)c1cc(Br)ccc1Cl	none
C/C(=N/OC(=O)c1ccc(C)cc1)c1cccs1	none
O=C(CSc1ncnc2c1cnn2CCc1ccccc1)Nc1cccc(C(F)(F)F)c1	KCNK3 inh -8.86 | KCNK3 inh conf 128.7 | KCNK3 noninduced 0.114
O=C(O)c1ccc(-c2nc(-c3ccc(Cl)cc3)cs2)cc1	none
COc1ccc(/C=C/C(=O)c2ccc([N+](=O)[O-])o2)cc1	KCNK3 inh -10.7 | KCNK3 inh conf 99.0 | KCNK3 noninduced inactive
CC(C)CC(c1nnnn1Cc1ccco1)N1CCN(c2cccc(Cl)c2)CC1 (stereo not drawn)	KCNK3 inh -10 | KCNK3 inh conf 126 | KCNK3 noninduced inactive
CN(C)c1ccc(C(=O)OCC(=O)c2ccc[nH]2)cc1	none (no result: hERG protect, KCNQ1 block, KCNK9 inh, Kir21 inh, KCNQ1 pot)
COC(=O)c1cc(C)sc1NC(=O)CN1CCN(C(=O)c2ccco2)CC1	none
COC(=O)c1ccc2c(c1C(=O)OC)CN(S(=O)(=O)C(C)(C)C)[C@@H]2CCO	none (no result: hERG protect, KCNQ1 block, KCNK9 inh, Kir21 inh, KCNQ1 pot)
COc1cc2c(cc1NC(=O)c1ccc(C(C)(C)C)cc1)CCCC2	KCNK3 inh -10 | KCNK3 inh conf 105 | KCNK3 noninduced inactive
Fc1ccc(C2=NN(c3ccccc3)C(c3ccco3)C2)cc1 (stereo not drawn)	none
CCOc1ccc(-c2noc(CCC(=O)NCC3CCCO3)n2)cc1OC (stereo not drawn)	none
O=C1COc2ccc(C(=O)COC(=O)c3nc(Cl)ccc3Cl)cc2N1	none (no result: hERG protect, KCNQ1 block, KCNK9 inh, Kir21 inh, KCNQ1 pot)
